Read-outs that look alike come from different tables or passages of the source.
What was measured:
[1] = molecular target: human cytochrome bc1 (derived from HEK-293 cells) (Homo sapiens, UniProt P00156); experiment: Inhibition of human cytochrome bc1 activity; format: biochemical
[2] = tested on: P. berghei ookinete; experiment: In vitro ookinete assay; format: cell-based; conditions: read-out: IC50 ookinete production
[3] = tested on: P. yoelii in CD1 Swiss mice; conditions: for ED90: P. yoelii, 4-day test, oral, PEG400 vehicle
[4] = tested on: P. berghei infected ICR mice; experiment: Thompson test, blood stage efficacy; format: in vivo
[5] = tested on: transgenic P. falciparum clone D10yDHOD; experiment: Susceptibility of transgenic clone expressing yeast DHOD; format: cell-based, Plasmodium falciparum
[6] = tested on: major cytochrome P450 enzymes; experiment: Cytochrome P450 inhibition; format: in vitro ADME; conditions: at concentrations needed for efficacy
[7] = tested on: two rat cell lines; conditions: read-out: IC50 level, ATP levels; either of two rat cell lines, galactose medium
[8] = tested on: human foreskin fibroblasts (HFF); format: cell-based
[9] = tested on: J774 mouse macrophages; format: cell-based
[10] = tested on: P. berghei oocysts in Anopheles stephensi; experiment: In vivo transmission blocking, mosquitoes fed on treated infected mice; conditions: for inhibition at 10 mg/kg: read-out: inhibition of oocyst production
Method in brief: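 Mice at about 3% P. berghei parasitemia received a single oral dose of test compound (0.1–10 mg/kg) or vehicle. Female Anopheles stephensi fed on the mice 1 h after treatment. Midguts were dissected on day 10 post infection and examined for oocysts. Dihydroartemisinin and primaquine (10 mg/kg) were positive controls.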

[11] = tested on: P. falciparum (NF54) gametocytes (Stage I-II); experiment: Inhibition of early stage gametocyte development; format: cell-based; conditions: three days exposure of Stage I-II gametocytes
[12] = Aqueous solubility, kinetic and thermodynamic methods; format: physicochemical
Method in brief: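 Kinetic method: DMSO stock diluted into various media. Thermodynamic method: equilibrium solubility with physiologically relevant media and incubation time.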

[13] = Metabolic stability in liver microsomes; format: in vitro ADME; conditions: in vitro incubation with liver microsomes, multiple species
[14] = tested on: P. falciparum; experiment: Immuno-deficient; format: in vivo
Method in brief: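 NOD-scid IL2Rγnull-type immunodeficient mice were engrafted with human erythrocytes and infected with P. falciparum. The test compound was given orally daily for 4 consecutive days as a non-optimized suspension, not in PEG400 (3 vehicle mice, 11 treated). Parasitemia was measured by FACS, with Giemsa smears at 48 h. Blood levels were followed over 23 h after the first dose. ED90 was taken at day 7 versus vehicle. AUCED90 was estimated graphically from AUC0→23h versus log10 day-7 parasitemia for each mouse.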

[15] = tested on: P. falciparum clinical isolates; experiment: Ex vivo susceptibility of clinical field isolates, modified WHO microtest; format: cell-based, Plasmodium falciparum; conditions: read-out: median EC50, Papua, Indonesia
Method in brief: (§1)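 Isolates were taken from patients attending malaria clinics in southern Papua, Indonesia, and tested ex vivo by a modified WHO microtest. Median IC50 was reported separately for each species. Comparisons used the Wilcoxon rank sum test.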

[16] = Pharmacokinetics in mice, intravenous and oral; format: in vivo, mouse; conditions: 0.3 mg/kg oral in PEG400
Method in brief: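 Non-fasted male Swiss outbred mice were used. The IV dose was 0.1 mg/kg, formulated in mouse plasma and given via the tail vein. The oral dose was 0.3 mg/kg by gavage, as a solution in undiluted PEG400.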

[17] = tested on: 100 neurotransmitter receptors, peptide receptors, ion channels, reuptake sites, and enzymes
[18] = tested on: murine bone marrow derived hematopoietic progenitors (CFU-GM, BFUE, CFU-GEMM); format: cell-based
[19] = tested on: P. falciparum strain 3D7 oocyst formation; experiment: Standard membrane feeding assay; format: in vivo
[20] = tested on: P. falciparum strains (D6, Dd2, TM90-C2B, V1/S); experiment: In vitro isobolar testing with proguanil, fixed combination ratios; format: cell-based; conditions: isobolar testing against 4 strains
[21] = tested on: P. vivax clinical isolates; experiment: Ex vivo susceptibility of clinical field isolates, modified WHO microtest; format: cell-based, Plasmodium vivax; conditions: read-out: median EC50, Papua, Indonesia
Method in brief: as §1

[22] = tested on: P. berghei oocyst formation in Anopheles stephensi mosquitoes; experiment: Oocyst formation after membrane feeding of drug-spiked infected blood; format: in vivo
Method in brief: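 Mouse blood infected with GFP-expressing P. berghei was mixed with the test compound and placed at once in membrane feeders at 39 °C. It was offered to about 75 overnight-starved mosquitoes. After 7 days, fluorescent oocysts on dissected midguts were counted by semi-automated image capture and analysis. DMSO was the negative control.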

[23] = tested on: P. falciparum; experiment: In vitro parasite reduction ratio; format: cell-based
[24] = tested on: P. berghei (luciferase) sporozoite infections of BALB/c mice; experiment: In vivo liver stage, sporozoite infection with bioluminescence imaging; conditions: per os one hour post infection
Method in brief: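 BALB/c mice (5 per group) were infected with luciferase-expressing P. berghei sporozoites. One hour later they received a single dose of test compound by gavage; untreated mice served as controls. For bioluminescence imaging at 44 h and on days 6 and 13, mice were injected with D-luciferin and anesthetized, tracking liver and blood stages.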

[25] = molecular target: hERG (human-Ether-a-go-go-Related Gene) channel (Homo sapiens, UniProt Q12809); format: cell-based
Chain of hERG (human-Ether-a-go-go-Related Gene) channel (Q12809 whole entry): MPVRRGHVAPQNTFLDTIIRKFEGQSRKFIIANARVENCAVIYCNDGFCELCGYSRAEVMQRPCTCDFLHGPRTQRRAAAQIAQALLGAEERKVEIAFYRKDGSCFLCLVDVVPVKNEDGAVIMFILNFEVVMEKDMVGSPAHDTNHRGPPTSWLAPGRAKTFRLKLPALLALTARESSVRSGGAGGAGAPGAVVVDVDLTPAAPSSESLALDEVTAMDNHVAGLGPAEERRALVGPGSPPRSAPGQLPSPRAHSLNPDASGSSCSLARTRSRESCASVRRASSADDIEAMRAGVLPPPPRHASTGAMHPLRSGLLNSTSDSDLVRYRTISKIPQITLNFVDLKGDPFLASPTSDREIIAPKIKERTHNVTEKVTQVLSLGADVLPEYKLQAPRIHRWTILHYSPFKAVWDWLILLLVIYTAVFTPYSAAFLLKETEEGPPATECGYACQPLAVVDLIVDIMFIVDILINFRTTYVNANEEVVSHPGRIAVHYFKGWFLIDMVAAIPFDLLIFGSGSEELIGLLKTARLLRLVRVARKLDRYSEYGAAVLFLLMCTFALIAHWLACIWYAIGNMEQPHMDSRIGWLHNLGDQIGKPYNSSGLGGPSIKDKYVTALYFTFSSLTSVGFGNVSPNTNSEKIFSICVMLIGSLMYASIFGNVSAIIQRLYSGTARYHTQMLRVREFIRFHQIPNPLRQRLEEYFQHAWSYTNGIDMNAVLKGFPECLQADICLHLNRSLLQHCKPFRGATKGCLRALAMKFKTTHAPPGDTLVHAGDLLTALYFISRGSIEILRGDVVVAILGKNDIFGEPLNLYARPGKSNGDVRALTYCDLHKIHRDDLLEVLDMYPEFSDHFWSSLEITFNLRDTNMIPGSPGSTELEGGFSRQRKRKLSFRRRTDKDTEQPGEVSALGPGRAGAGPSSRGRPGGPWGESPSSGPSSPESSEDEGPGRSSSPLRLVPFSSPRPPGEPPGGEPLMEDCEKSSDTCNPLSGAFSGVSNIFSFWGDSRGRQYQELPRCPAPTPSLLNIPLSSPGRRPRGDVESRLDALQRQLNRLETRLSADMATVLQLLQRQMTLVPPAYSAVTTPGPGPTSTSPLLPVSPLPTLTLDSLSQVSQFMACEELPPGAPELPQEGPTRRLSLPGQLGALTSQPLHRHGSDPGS

[26] = tested on: 5-strain Ames bacterial assay; format: cell-based
[27] = tested on: exoerythrocytic stages of P. berghei; experiment: In vitro liver stage assay, luciferase sporozoites on HEPG2 hepatoma cells; format: cell-based; conditions: read-out: EC50, luciferase expression, 44 h post infection
Method in brief: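 Luciferase-expressing P. berghei sporozoites were added to HepG2 hepatoma monolayers and allowed to infect for 1 h. A dilution series of the test compound was then added and plates were incubated at 37 °C. Luciferase was read 44 h post infection. EC50 came from a nonlinear logistic dose-response fit.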

[28] = tested on: P. falciparum strains (D6, 3D7, Dd2, W2, recent isolates from SE Asia, TM90-C2B); format: cell-based, Plasmodium falciparum; conditions: atovaquone-resistant clinical isolate TM90-C2B
[29] = molecular target: P. falciparum cytochrome bc1 (Plasmodium falciparum, UniProt Q02768); format: biochemical; conditions: read-out: IC50, nM P. falciparum cytochrome bc1; P. falciparum mitochondria
Chain of P. falciparum cytochrome bc1 (Q02768 whole entry): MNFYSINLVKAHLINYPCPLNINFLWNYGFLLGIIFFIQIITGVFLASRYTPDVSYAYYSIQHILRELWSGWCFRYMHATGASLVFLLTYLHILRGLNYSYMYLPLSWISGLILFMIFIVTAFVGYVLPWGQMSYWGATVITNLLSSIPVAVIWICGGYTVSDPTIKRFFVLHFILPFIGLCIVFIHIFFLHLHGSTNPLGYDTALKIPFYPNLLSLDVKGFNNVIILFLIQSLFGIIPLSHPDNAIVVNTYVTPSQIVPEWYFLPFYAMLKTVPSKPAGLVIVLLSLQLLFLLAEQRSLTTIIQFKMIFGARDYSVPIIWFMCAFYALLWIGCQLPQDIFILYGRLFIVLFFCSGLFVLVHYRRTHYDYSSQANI

[30] = tested on: late stage IV - V P. falciparum gametocytes; experiment: Late stage gametocyte viability, high content imaging; format: cell-based; conditions: read-out: IC50 stage IV-V gametocyte viability
[31] = tested on: P. cynomolgi liver schizonts; experiment: In vitro liver stage assay in primary rhesus hepatocytes; format: cell-based; conditions: read-out: IC50 liver schizonts, 6-day incubation
[32] = tested on: P. falciparum strain 3D7 oocyst formation; conditions: comparable SMFA; cited from earlier work

## O=C1C(O)=C([C@H]2CC[C@H](c3ccc(Cl)cc3)CC2)C(=O)c2ccccc21 [Atovaquone, reference compound]
[1]
  IC50: 460 nM
[2]; Plasmodium berghei, 24 h
  IC50: 67 nM
[3]
  ED90: 0.04 mg/kg/day

## Cc1[nH]c2ccccc2c(=O)c1-c1ccc(Oc2ccc(OC(F)(F)F)cc2)cc1 [ELQ-271]
[1]; read-out: IC50 human cytochrome bc1, enzyme derived from HEK cells
  IC50: 1990 nM

## COc1cc2[nH]c(C)c(-c3ccc(Oc4ccc(OC(F)(F)F)cc4)cc3)c(=O)c2cc1Cl [ELQ-300]
[4]; Thompson or Peter's tests
  curative blood stage dose: 1 mg/kg
[4]; Thompson test, P. berghei, ICR mice
  fifty percent effective dose (ED50): 0.016 mg/kg/day
[1]; read-out: IC50, nM human cytochrome bc1, derived from HEK-293 cells
  IC50: > 10000 nM
[5]
  sensitivity of D10yDHOD transfectants: insensitive
[6]
  inhibition of the major cytochrome P450 enzymes: did not inhibit
[2]; first 24 h of development, GFP endpoint
  IC50: 56 nM
[7]
  IC50: > 100000 nM
[8]
  IC50: > 10000 nM
[9]
  IC50: > 10000 nM
[10]; single oral dose, feeding one hour after treatment
  dose that completely prevented transmission (oocyst development): ≥ 0.1 mg/kg
[11]
  lowest exposure preventing gametocyte development to Stage IV: ≤ 0.1 µM
[12]
  aqueous solubility: low aqueous solubility
[13]
  stability to metabolic degradation by cytochrome P450 enzymes: highly stable
[3]; P. yoelii murine model
  non-recrudescence dose relative to atovaquone: 30 times lower
[3]
  ED90: 0.15 mg/kg/day
[3]; mouse, in vivo
  AUCED90: 1.4 μg·h/mL/day
[3]; mouse, in vivo, po
  drug exposure (AUC0-24 h) in peripheral blood at the ED90: 1400 ng·h/mL
[14]; SCID mice, oral daily for four days, suspension formulation
  dose that reduced parasitemia by 90% at day 7 (ED90): 5.9 mg/kg/day
[14]; SCID mouse model, blood
  estimated exposure at the ED90 dose (AUCED90): 1.1 μg·h/mL/day
[15]
  EC50: 14.9 nM
[16]
  Tmax: approximately 7.5 h
  oral bioavailability: approximately 100%
[17]
  inhibition in screen of 100 targets: did not observe any significant inhibition
[18]
  IC50: > 10000 nM
[19]; one of two independent studies
  concentration that completely blocked oocyst formation: ≥ 10 nM
[19]; the other study, 10 nM
  reduction in oocyst formation: 95.9%
[20]
  interaction with proguanil: strong pharmacological synergism
[21]
  EC50: 17.9 nM
[22]; 10 nM
  reduction of oocyst burden in mosquito midguts: 19.2%
[22]; blood containing 100 nM
  reduction of the total oocyst count relative to controls: 99.4%
[22]; blood containing 1 μM drug
  oocyst formation: no oocysts formed
[23]; 10x EC50 concentration
  time required to kill >99.9% of parasites: ≈ 100 h
[23]; exposure up to 120 hr
  speed of action: slow-acting
[24]
  single dose that completely blocked infection: ≥ 0.03 mg/kg
[25]
  IC50: > 11000 nM
[26]
  mutagenic potential: lacks mutagenic potential
[27]
  EC50: 1.02 nM
[28]
  cross-resistance with atovaquone in TM90-C2B: 1.3 fold
[29]
  IC50: 0.58 nM
[30]; 72 hr
  IC50: 71.9 nM
[31]
  IC50: ~100 nM

## C[C@H]1Cc2c([nH]c3cc(Cl)c(F)cc23)[C@@]2(N1)C(=O)Nc1ccc(Cl)cc12 [NITD609]
[32]
  concentration required to completely inhibit oocyst formation: 500 nM

## C[C@H]1[C@@H](O)O[C@@H]2O[C@@]3(C)CC[C@H]4[C@H](C)CC[C@@H]1[C@@]24OO3 [dihydroartemisinin]
[10]
  inhibition at 10 mg/kg: 63.7%

## COc1cc(NC(C)CCCN)c2ncccc2c1 (stereo not shown) [primaquine]
[10]
  inhibition at 10 mg/kg: 95.4%

## COc1ccc(C[C@H](N)C(=O)N[C@H]2[C@@H](O)[C@H](n3cnc4c(N(C)C)ncnc43)O[C@@H]2CO)cc1 [puromycin, reference compound]
[30]; Plasmodium falciparum, 72 h
  IC50: 75.3 nM

Source: paper PMC4227885 (Science translational medicine, 2013)
